According to article PMC2765529 (Journal of medicinal chemistry, 2009):
Where “and” joins values, the source holds several entries; their conditions need not be identical. Equal values may be shown once. Where a name gives a salt, the structure may show the parent alone.

Tests used:
[1] = Tissue biodistribution and regional brain uptake in rats; assay type: in vivo, male Sprague-Dawley rats; settings: for Blood uptake: i.v., mean ± SD
[2] = target: T1, human VAChT (Homo sapiens, UniProt Q16572); assay: VAChT binding, competition against [^3H]vesamicol; settings: for Ki: VAChT (Ki [nM]), [^3H]vesamicol competition, mean ± SEM
T1 sequence (Q16572 1-532): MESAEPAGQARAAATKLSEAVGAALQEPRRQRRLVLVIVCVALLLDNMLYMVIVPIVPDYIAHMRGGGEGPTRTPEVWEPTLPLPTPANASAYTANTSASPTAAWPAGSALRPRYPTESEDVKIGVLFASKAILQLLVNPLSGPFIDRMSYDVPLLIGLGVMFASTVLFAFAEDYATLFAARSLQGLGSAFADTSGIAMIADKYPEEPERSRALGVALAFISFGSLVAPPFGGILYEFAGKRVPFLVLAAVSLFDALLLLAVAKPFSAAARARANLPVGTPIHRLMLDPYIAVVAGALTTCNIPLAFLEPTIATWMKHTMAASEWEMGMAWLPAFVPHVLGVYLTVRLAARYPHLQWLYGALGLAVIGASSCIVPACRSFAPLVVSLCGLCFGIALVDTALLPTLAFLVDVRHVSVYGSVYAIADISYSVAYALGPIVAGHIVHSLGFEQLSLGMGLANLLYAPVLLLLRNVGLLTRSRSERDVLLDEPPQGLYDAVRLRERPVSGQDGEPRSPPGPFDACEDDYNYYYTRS

[3] = Ex vivo autoradiography of rat brain; assay type: in vivo, male Sprague-Dawley rat; settings: rat sacrificed 1 h p.i., 1 mm coronal sections
Outline: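 A single mature male Sprague-Dawley rat received ∼500 μCi of the 18F-labelled test compound by tail-vein injection under isoflurane/oxygen anaesthesia. The rat recovered and was euthanised 1 h later. The brain was taken out quickly and set in a metal brain matrix with 1 mm slots. A 1.0 mm slice through the striatum was imaged by flatbed scanner and by electronic autoradiography.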

[4] = 5 min p.i., rat brain dissection

Compound: O=C(c1ccc([18F])cc1)C1CCN([C@@H]2Cc3ccccc3C[C@H]2O)CC1 (racemic) [(±)-[^18F]9e, (±)-trans-2-Hydroxy-3-(4-(4-[^18F]fluorobenzoyl)piperidino)tetralin]
- Bone uptake ([1]; 5 min p.i.): 0.307 ± 0.011 %ID/g
- Brain uptake ([1]; 5 min p.i.): 0.606 ± 0.100 %ID/g
- Fat uptake ([1]; 5 min p.i.): 0.088 ± 0.026 %ID/g
- Heart uptake ([1]; 5 min p.i.): 0.328 ± 0.014 %ID/g
- Liver uptake ([1]; 5 min p.i.): 1.939 ± 0.382 %ID/g
- Muscle uptake ([1]; 5 min p.i.): 0.079 ± 0.015 %ID/g
- Blood uptake ([1]; 5 min p.i., n=4 rats): 0.122 ± 0.023 %ID/g
- Bone uptake ([1]; 5 min p.i., listed as racemic [^18F]9e): 0.31 %ID/g
- Bone uptake ([1]; 30 min p.i.): 0.445 ± 0.032 %ID/g
- Brain uptake ([1]; 30 min p.i.): 0.153 ± 0.044 %ID/g
- Fat uptake ([1]; 30 min p.i.): 0.177 ± 0.039 %ID/g
- Heart uptake ([1]; 30 min p.i.): 0.141 ± 0.005 %ID/g
- Liver uptake ([1]; 30 min p.i.): 1.504 ± 0.271 %ID/g
- Lung uptake ([1]; 30 min p.i.): 0.553 ± 0.056 %ID/g
- Muscle uptake ([1]; 30 min p.i.): 0.071 ± 0.006 %ID/g
- Blood uptake ([1]; 30 min p.i., n=4 rats): 0.071 ± 0.009 %ID/g
- Bone uptake ([1]; 1 h p.i.): 0.623 ± 0.080 %ID/g
- Brain uptake ([1]; 1 h p.i.): 0.095 ± 0.012 %ID/g
- Fat uptake ([1]; 1 h p.i.): 0.196 ± 0.035 %ID/g
- Heart uptake ([1]; 1 h p.i.): 0.094 ± 0.008 %ID/g
- Lung uptake ([1]; 1 h p.i.): 0.346 ± 0.045 %ID/g
- Muscle uptake ([1]; 1 h p.i.): 0.076 ± 0.012 %ID/g
- Blood uptake ([1]; 1 h p.i., n=4 rats): 0.043 ± 0.003 %ID/g
- Bone uptake ([1]; 2 h p.i.): 0.739 ± 0.044 %ID/g
- Brain uptake ([1]; 2 h p.i.): 0.059 ± 0.008 %ID/g
- Fat uptake ([1]; 2 h p.i.): 0.173 ± 0.042 %ID/g
- Heart uptake ([1]; 2 h p.i.): 0.056 ± 0.007 %ID/g
- Kidney uptake ([1]; 2 h p.i.): 0.853 ± 0.171 %ID/g
- Liver uptake ([1]; 2 h p.i.): 1.188 ± 0.158 %ID/g
- Lung uptake ([1]; 2 h p.i.): 0.223 ± 0.014 %ID/g
- Muscle uptake ([1]; 2 h p.i.): 0.047 ± 0.006 %ID/g
- Blood uptake ([1]; 2 h p.i., n=4 rats): 0.027 ± 0.004 %ID/g

Compound: O=C(c1ccccc1)C1CCN([C@@H]2Cc3ccccc3C[C@H]2O)CC1 (racemic) [Compound 9a, (±)-trans-2-Hydroxy-3-(4-benzoylpiperidino)tetralin hydrochloride]
- IC50 [2]: 4.3 ± 1 nM

Compound: O=C(c1ccc(Br)cc1)C1CCN([C@@H]2Cc3ccccc3C[C@H]2O)CC1 (racemic) [Compound 9b, (±)-trans-2-Hydroxy-3-(4-(4-bromobenzoyl)piperidino)tetralin hydrochloride]
- IC50 [2]: 0.25 ± 0.02 nM

Compound: Nc1ccc(C(=O)C2CCN([C@@H]3Cc4ccccc4C[C@H]3O)CC2)cc1 (racemic) [Compound 9c, (±)-trans-2-Hydroxy-3-(4-(4-aminobenzoyl)piperidino)tetralin]
- IC50 [2]: 1.68 ± 0.04 nM

Compound: O=C(c1ccc([N+](=O)[O-])cc1)C1CCN([C@@H]2Cc3ccccc3C[C@H]2O)CC1 (racemic) [Compound 9d, (±)-trans-2-Hydroxy-3-(4-(4-nitrobenzoyl)piperidino)tetralin]
- IC50 [2]: 0.48 ± 0.03 nM

Compound: O=C(c1ccc(F)cc1)C1CCN([C@@H]2Cc3ccccc3C[C@H]2O)CC1 (relative stereo) [(±)9e, (±)-trans-2-Hydroxy-3-(4-(4-fluorobenzoyl)piperidino)tetralin]
- IC50 [2]: 2.7 ± 0.4 nM
- Ki [2]: 2.7 ± 0.4 nM

Compound: O=C(c1ccc(F)cc1)C1CCN([C@@H]2Cc3ccccc3C[C@H]2O)CC1 (single isomer, unassigned) [(+)-9e]
- Ki [2]: 108 ± 15 nM

Compound: (+)-trans-2-Hydroxy-3-(4-(4-[^18F]fluorobenzoyl)piperidino)tetralin [(+)-[^18F]9e]
- Bone uptake ([1]; 5 min p.i.): 0.187 ± 0.015 %ID/g
- Brain uptake ([1]; 5 min p.i.): 0.350 ± 0.040 %ID/g
- Fat uptake ([1]; 5 min p.i.): 0.052 ± 0.017 %ID/g
- Heart uptake ([1]; 5 min p.i.): 0.194 ± 0.006 %ID/g
- Kidney uptake ([1]; 5 min p.i.): 0.791 ± 0.123 %ID/g
- Liver uptake ([1]; 5 min p.i.): 1.849 ± 0.566 %ID/g
- Lung uptake ([1]; 5 min p.i.): 0.904 ± 0.161 %ID/g
- Muscle uptake ([1]; 5 min p.i.): 0.047 ± 0.010 %ID/g
- Ratio Striatum: Cerebellum ([1]; 5 min p.i.): 1.15 ± 0.04
- Ratio Striatum: Cortex ([1]; 5 min p.i.): 0.92 ± 0.02
- Ratio Striatum: Hippocampus ([1]; 5 min p.i.): 0.99 ± 0.04
- Ratio Striatum: Total Brain ([1]; 5 min p.i.): 1.02 ± 0.03
- Blood uptake ([1]; 5 min p.i., n=4 rats): 0.136 ± 0.020 %ID/g
- Ratio Striatum: Blood ([1]; 5 min p.i., %ID/g striatum divided by %ID/g non-striatal tissue, n=4 rats): 2.67 ± 0.57
- Bone uptake ([1]; 30 min p.i.): 0.277 ± 0.080 %ID/g
- Brain uptake ([1]; 30 min p.i.): 0.071 ± 0.012 %ID/g
- Fat uptake ([1]; 30 min p.i.): 0.108 ± 0.053 %ID/g
- Heart uptake ([1]; 30 min p.i.): 0.094 ± 0.013 %ID/g
- Kidney uptake ([1]; 30 min p.i.): 0.416 ± 0.048 %ID/g
- Liver uptake ([1]; 30 min p.i.): 1.239 ± 0.271 %ID/g
- Lung uptake ([1]; 30 min p.i.): 0.332 ± 0.073 %ID/g
- Muscle uptake ([1]; 30 min p.i.): 0.051 ± 0.010 %ID/g
- Ratio Striatum: Blood ([1]; 30 min p.i.): 0.95 ± 0.18
- Ratio Striatum: Cerebellum ([1]; 30 min p.i.): 1.3 ± 0.07
- Ratio Striatum: Cortex ([1]; 30 min p.i.): 1.08 ± 0.09
- Ratio Striatum: Hippocampus ([1]; 30 min p.i.): 0.93 ± 0.03
- Ratio Striatum: Total Brain ([1]; 30 min p.i.): 1.13 ± 0.04
- Blood uptake ([1]; 30 min p.i., n=4 rats): 0.087 ± 0.016 %ID/g
- Bone uptake ([1]; 1 h p.i.): 0.399 ± 0.078 %ID/g
- Brain uptake ([1]; 1 h p.i.): 0.041 ± 0.002 %ID/g
- Fat uptake ([1]; 1 h p.i.): 0.154 ± 0.065 %ID/g
- Heart uptake ([1]; 1 h p.i.): 0.051 ± 0.005 %ID/g
- Kidney uptake ([1]; 1 h p.i.): 0.291 ± 0.032 %ID/g
- Liver uptake ([1]; 1 h p.i.): 0.814 ± 0.120 %ID/g
- Lung uptake ([1]; 1 h p.i.): 0.188 ± 0.035 %ID/g
- Muscle uptake ([1]; 1 h p.i.): 0.034 ± 0.008 %ID/g
- Ratio Striatum: Blood ([1]; 1 h p.i.): 0.9 ± 0.23
- Ratio Striatum: Cerebellum ([1]; 1 h p.i.): 1.17 ± 0.12
- Ratio Striatum: Cortex ([1]; 1 h p.i.): 0.95 ± 0.09
- Ratio Striatum: Hippocampus ([1]; 1 h p.i.): 0.98 ± 0.14
- Ratio Striatum: Total Brain ([1]; 1 h p.i.): 1.02 ± 0.09
- Blood uptake ([1]; 1 h p.i., n=4 rats): 0.048 ± 0.007 %ID/g
- Bone uptake ([1]; 2 h p.i.): 0.532 ± 0.096 %ID/g
- Brain uptake ([1]; 2 h p.i.): 0.022 ± 0.004 %ID/g
- Fat uptake ([1]; 2 h p.i.): 0.150 ± 0.062 %ID/g
- Heart uptake ([1]; 2 h p.i.): 0.031 ± 0.006 %ID/g
- Kidney uptake ([1]; 2 h p.i.): 0.194 ± 0.027 %ID/g
- Liver uptake ([1]; 2 h p.i.): 0.692 ± 0.081 %ID/g
- Lung uptake ([1]; 2 h p.i.): 0.112 ± 0.023 %ID/g
- Muscle uptake ([1]; 2 h p.i.): 0.022 ± 0.005 %ID/g
- Ratio Striatum: Blood ([1]; 2 h p.i.): 0.87 ± 0.11
- Ratio Striatum: Cerebellum ([1]; 2 h p.i.): 1.14 ± 0.09
- Ratio Striatum: Cortex ([1]; 2 h p.i.): 0.91 ± 0.15
- Ratio Striatum: Hippocampus ([1]; 2 h p.i.): 0.99 ± 0.08
- Ratio Striatum: Total Brain ([1]; 2 h p.i.): 1.04 ± 0.06
- Blood uptake ([1]; 2 h p.i., n=4 rats): 0.027 ± 0.002 %ID/g

Compound: (-)-trans-2-Hydroxy-3-(4-(4-[^18F]fluorobenzoyl)piperidino)tetralin [(-)-[^18F]9e]
- accumulation in the cortex (autoradiogram) [3]: moderate accumulation
- accumulation in the striatum (autoradiogram) [3]: high accumulation
- Bone uptake ([1]; 5 min p.i.): 0.334 ± 0.047 %ID/g
- Brain uptake ([1]; 5 min p.i.): 0.823 ± 0.091 %ID/g
- Fat uptake ([1]; 5 min p.i.): 0.132 ± 0.095 %ID/g
- Heart uptake ([1]; 5 min p.i.): 0.321 ± 0.027 %ID/g
- Kidney uptake ([1]; 5 min p.i.): 2.02 %ID/g and 2.018 ± 0.448 %ID/g
- Muscle uptake ([1]; 5 min p.i.): 0.091 ± 0.018 %ID/g
- Blood uptake ([1]; 5 min p.i., n=4 rats): 0.073 ± 0.010 %ID/g
- Initial uptake in cerebellum [1, 4]: 0.743 %ID/g
- Initial uptake in cortex [1, 4]: 0.911 %ID/g
- Initial uptake in hippocampus [1, 4]: 0.837 %ID/g
- Initial uptake in striatum [1, 4]: 0.911 %ID/g
- Bone uptake ([1]; 30 min p.i.): 0.157 ± 0.004 %ID/g
- Brain uptake ([1]; 30 min p.i.): 0.226 ± 0.014 %ID/g
- Fat uptake ([1]; 30 min p.i.): 0.207 ± 0.018 %ID/g
- Heart uptake ([1]; 30 min p.i.): 0.109 ± 0.014 %ID/g
- Kidney uptake ([1]; 30 min p.i.): 1.896 ± 0.333 %ID/g
- Lung uptake ([1]; 30 min p.i.): 0.481 ± 0.088 %ID/g
- Muscle uptake ([1]; 30 min p.i.): 0.080 ± 0.008 %ID/g
- Blood uptake ([1]; 30 min p.i., n=4 rats): 0.037 ± 0.002 %ID/g
- Bone uptake ([1]; 1 h p.i.): 0.148 ± 0.015 %ID/g
- Brain uptake ([1]; 1 h p.i.): 0.124 ± 0.013 %ID/g
- Fat uptake ([1]; 1 h p.i.): 0.241 ± 0.021 %ID/g
- Heart uptake ([1]; 1 h p.i.): 0.066 ± 0.008 %ID/g
- Kidney uptake ([1]; 1 h p.i.): 1.298 ± 0.372 %ID/g
- Lung uptake ([1]; 1 h p.i.): 0.327 ± 0.022 %ID/g
- Muscle uptake ([1]; 1 h p.i.): 0.056 ± 0.010 %ID/g
- Blood uptake ([1]; 1 h p.i., n=4 rats): 0.029 ± 0.005 %ID/g
- Bone uptake ([1]; 2 h p.i.): 0.138 ± 0.006 %ID/g
- Brain uptake ([1]; 2 h p.i.): 0.095 ± 0.016 %ID/g
- Fat uptake ([1]; 2 h p.i.): 0.249 ± 0.036 %ID/g
- Heart uptake ([1]; 2 h p.i.): 0.047 ± 0.009 %ID/g
- Kidney uptake ([1]; 2 h p.i.): 1.339 ± 0.160 %ID/g
- Lung uptake ([1]; 2 h p.i.): 0.199 ± 0.032 %ID/g
- Muscle uptake ([1]; 2 h p.i.): 0.035 ± 0.007 %ID/g
- Blood uptake ([1]; 2 h p.i., n=4 rats): 0.020 ± 0.002 %ID/g
